# According to ChEMBL document CHEMBL3414508, “A few atoms make the difference: synthetic, CD, NMR and computational studies on antiviral and antibacterial activities of glycopeptide antibiotic aglycon derivatives” (Eur J Med Chem, 2015):
# pEC50: −log10 of the molar value.
# Key:
# [1] = Cytotoxicity against MDCK cells after 72 hrs by microscopic analysis; assay type: cell-based, Canis lupus familiaris; conditions: dog
# Outline: (§1)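 Uninfected MDCK cultures were run in parallel with serial compound dilutions for 72 h at 35°C. MCC is the concentration producing minimal changes in cell morphology, judged by microscopy. […] Means of 2 to 5 independent tests.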
# Influenza A virus [2] = experiment: Antiviral activity against Influenza A virus (A/Puerto Rico/8/34(H1N1)) infected in MDCK cells assessed as reduction of virus-induced cytopathic effect after 72 hrs by microscopic analysis; assay type: functional, organism-based; conditions: A/Puerto Rico/8/1934(H1N1)
# Outline: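 Subconfluent MDCK cultures given serial compound dilutions together with virus at MOI 0.0004 PFU/cell. Incubation 72 h at 35°C. Means of 2 to 5 independent tests.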
# [3] = Antiviral activity against Influenza A virus (A/Hong Kong/7/1987(H3N2)) infected in MDCK cells assessed as reduction of virus-induced cytopathic effect after 72 hrs by microscopic analysis; assay type: functional, cell-based
# Outline: (§2)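 Subconfluent MDCK cultures given serial compound dilutions together with virus at MOI 0.0004 PFU/cell. Incubation 72 h at 35°C. […] Means of 2 to 5 independent tests.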
# Influenza B virus [4] = experiment: Antiviral activity against Influenza B virus (B/Hong Kong/05/1972) infected in MDCK cells assessed as reduction of virus-induced cytopathic effect after 72 hrs by microscopic analysis; assay type: functional, cell-based; conditions: B/Hong Kong/05/1972, MDCK; outline: as §2
# Influenza A virus [5] = experiment: Antiviral activity against Influenza A virus (A/Puerto Rico/8/34(H1N1)) infected in MDCK cells assessed as cell viability after 72 hrs by MTS assay; assay type: functional, organism-based, A/Puerto Rico/8/1934(H1N1); outline: as §2
# [6] = Cytotoxicity against MDCK cells after 72 hrs by MTS assay; assay type: cell-based, Canis lupus familiaris; conditions: dog; outline: as §1
# [7] = Antiviral activity against Influenza A virus (A/Hong Kong/7/1987(H3N2)) infected in MDCK cells assessed as cell viability after 72 hrs by MTS assay; assay type: functional, cell-based; outline: as §2
# Influenza B virus [8] = experiment: Antiviral activity against Influenza B virus (B/Hong Kong/05/1972) infected in MDCK cells assessed as cell viability after 72 hrs by MTS assay; assay type: functional, cell-based; conditions: B/Hong Kong/05/1972, MDCK; outline: as §2
# [9] = Influenza A virus, A/Puerto Rico/8/1934(H1N1), MDCK, 72 h
Structure (SMILES),MCC at 72 h [1],pEC50 (Influenza A virus [2]),pEC50 [3],pEC50 (Influenza B virus [4]),pEC50 (Influenza A virus [5]; [9]),CC50 at 72 h [6],pEC50 [7],pEC50 (Influenza B virus [8]),pEC50 (Influenza A virus [5]; mdck)
CC(N)C12CC3CC(CC(C3)C1)C2 (stereo not given) [RIMANTADINE],> 500 µM,5.40,5.40,< 3.30,4.82,> 500 µM,5.96,< 3.30,–
COC(=O)[C@H]1NC(=O)[C@H]2NC(=O)[C@H](NC(=O)[C@@H]3NC(=O)[C@H]4NC(=O)[C@@H](Cc5ccc(c(Cl)c5)Oc5cc3cc(c5O)Oc3ccc(cc3Cl)[C@H]2O[C@@H]2O[C@H](CO)[C@@H](O)[C@H](O)[C@H]2NC(C)=O)NC(=O)[C@H](Nc2c(NCc3ccc(-c5ccccc5)cc3)c(=O)c2=O)c2ccc(O)c(c2)Oc2cc(O)cc4c2)c2ccc(O)c(c2)-c2c(O)cc(O)cc21,20 µM,< 4.00,< 4.00,< 4.00,< 4.00,58 µM,< 4.00,< 4.00,–
COC(=O)[C@H]1NC(=O)[C@H]2NC(=O)[C@H](NC(=O)[C@@H]3NC(=O)[C@H]4NC(=O)[C@H](NC(=O)[C@H](N)c5ccc(O)c(c5)Oc5cc4cc(O)c5C)[C@H](O)c4ccc(cc4)Oc4cc3cc(c4O)Oc3ccc(cc3)[C@H]2O)c2ccc(O)c(c2)-c2c(O)cc(O)cc21,81 µM,–,5.34,5.29,–,44 µM,5.60,5.27,–
CC(=O)N[C@H]1[C@H](O[C@@H]2c3ccc(c(Cl)c3)Oc3cc4cc(c3O)Oc3ccc(cc3Cl)C[C@H]3NC(=O)[C@H](N)c5ccc(O)c(c5)Oc5cc(O)cc(c5)[C@H](NC3=O)C(=O)N[C@H]4C(=O)N[C@H]3C(=O)N[C@@H]2C(=O)N[C@H](C(=O)O)c2cc(O)cc(O)c2-c2cc3ccc2O)O[C@H](CO)[C@@H](O)[C@@H]1O,≥ 100 µM,–,4.77,< 4.00,4.37,> 100 µM,4.47,< 4.00,–
COC(=O)[C@H]1NC(=O)[C@H]2NC(=O)[C@H](NC(=O)[C@@H]3NC(=O)[C@H]4NC(=O)[C@@H](Cc5ccc(c(Cl)c5)Oc5cc3cc(c5O)Oc3ccc(cc3Cl)[C@H]2O)NC(=O)[C@H](Nc2c(NCc3ccc(-c5ccccc5)cc3)c(=O)c2=O)c2ccc(O)c(c2)Oc2cc(O)cc4c2)c2ccc(O)c(c2)-c2c(O)cc(O)cc21,4 µM,< 4.00,< 4.00,< 4.00,< 4.00,7.6 µM,< 4.00,< 4.00,–
NC(=O)c1ncn([C@@H]2O[C@H](CO)[C@@H](O)[C@H]2O)n1 [RIBAVIRIN],> 100 µM,–,4.92,5.15,–,> 100 µM,4.92,5.47,5.05
COC(=O)[C@H]1NC(=O)[C@H]2NC(=O)[C@H](NC(=O)[C@@H]3NC(=O)[C@H]4NC(=O)[C@@H](Cc5ccc(c(Cl)c5)Oc5cc3cc(c5O)Oc3ccc(cc3Cl)[C@H]2O[C@@H]2O[C@H](CO)[C@@H](O)[C@H](O)[C@H]2NC(C)=O)NC(=O)[C@H](Nc2c(OC)c(=O)c2=O)c2ccc(O)c(c2)Oc2cc(O)cc4c2)c2ccc(O)c(c2)-c2c(O)cc(O)cc21,100 µM,< 4.00,< 4.00,< 4.00,< 4.00,> 100 µM,< 4.00,< 4.00,–
CC(=O)N[C@H]1[C@H](O[C@@H]2c3ccc(c(Cl)c3)Oc3cc4cc(c3O)Oc3ccc(cc3Cl)C[C@H]3NC(=O)[C@H](Nc5c(NCc6ccc(-c7ccccc7)cc6)c(=O)c5=O)c5ccc(O)c(c5)Oc5cc(O)cc(c5)[C@H](NC3=O)C(=O)N[C@H]4C(=O)N[C@H]3C(=O)N[C@@H]2C(=O)N[C@H](C(=O)O)c2cc(O)cc(O)c2-c2cc3ccc2O)O[C@H](CO)[C@@H](O)[C@@H]1O,0.8 µM,< 4.00,< 4.00,< 4.00,< 4.00,6.5 µM,< 4.00,< 4.00,–
N[C@H]1C(=O)N[C@@H]2Cc3ccc(c(Cl)c3)Oc3cc4cc(c3O)Oc3ccc(cc3Cl)[C@@H](O)[C@@H]3NC(=O)[C@H](NC(=O)[C@@H]4NC(=O)[C@@H](NC2=O)c2cc(O)cc(c2)Oc2cc1ccc2O)c1ccc(O)c(c1)-c1c(O)cc(O)cc1[C@@H](C(=O)O)NC3=O [TEICOPLANIN AGLYCON],100 µM,< 4.00,< 4.00,< 4.00,< 4.00,> 100 µM,< 4.00,< 4.00,–
O=C1N[C@H]2C(=O)N[C@H]3C(=O)N[C@H](C(=O)N[C@H](C(=O)O)c4cc(O)cc(O)c4-c4cc3ccc4O)[C@H](O)c3ccc(c(Cl)c3)Oc3cc2cc(c3O)Oc2ccc(cc2Cl)C[C@H]2NC(=O)[C@H](Nc3c(NCc4ccc(-c5ccccc5)cc4)c(=O)c3=O)c3ccc(O)c(c3)Oc3cc(O)cc(c3)[C@@H]1NC2=O,20 µM,< 4.00,< 4.00,< 4.00,< 4.00,11 µM,< 4.00,< 4.00,–
COC(=O)[C@H]1NC(=O)[C@H]2NC(=O)[C@H](NC(=O)[C@@H]3NC(=O)[C@H]4NC(=O)[C@H](NC(=O)[C@H](Nc5c(NCc6ccc(-c7ccccc7)cc6)c(=O)c5=O)c5ccc(O)c(c5)Oc5cc4cc(O)c5C)[C@H](O)c4ccc(cc4)Oc4cc3cc(c4O)Oc3ccc(cc3)[C@H]2O)c2ccc(O)c(c2)-c2c(O)cc(O)cc21,20 µM,6.82,6.82,6.08,6.68,39 µM,≥ 6.38,6.00,–
NC12CC3CC(CC(C3)C1)C2 [AMANTADINE],> 500 µM,–,5.70,< 3.30,3.34,> 500 µM,5.74,< 3.30,–
COC(=O)[C@H]1NC(=O)[C@H]2NC(=O)[C@H](NC(=O)[C@@H]3NC(=O)[C@H]4NC(=O)[C@@H](Cc5ccc(cc5)Oc5cc3cc(c5O)Oc3ccc(cc3)[C@H]2O)NC(=O)[C@H](Nc2c(NCc3ccc(-c5ccccc5)cc3)c(=O)c2=O)c2ccc(O)c(c2)Oc2cc(O)cc4c2)c2ccc(O)c(c2)-c2c(O)cc(O)cc21,16 µM,6.17,6.28,< 4.00,6.24,20 µM,6.15,< 4.00,–
COc1c(N[C@H]2C(=O)N[C@@H]3Cc4ccc(c(Cl)c4)Oc4cc5cc(c4O)Oc4ccc(cc4Cl)[C@@H](O)[C@@H]4NC(=O)[C@H](NC(=O)[C@@H]5NC(=O)[C@@H](NC3=O)c3cc(O)cc(c3)Oc3cc2ccc3O)c2ccc(O)c(c2)-c2c(O)cc(O)cc2[C@@H](C(=O)O)NC4=O)c(=O)c1=O,100 µM,< 4.00,< 4.00,< 4.00,< 4.00,49 µM,< 4.00,< 4.00,–
COC(=O)[C@H]1NC(=O)[C@H]2NC(=O)[C@H](NC(=O)[C@@H]3NC(=O)[C@H]4NC(=O)[C@@H](Cc5ccc(c(Cl)c5)Oc5cc3cc(c5O)Oc3ccc(cc3Cl)[C@H]2O[C@@H]2O[C@H](CO)[C@@H](O)[C@H](O)[C@H]2NC(C)=O)NC(=O)[C@H](N)c2ccc(O)c(c2)Oc2cc(O)cc4c2)c2ccc(O)c(c2)-c2c(O)cc(O)cc21,100 µM,< 4.00,< 4.00,< 4.00,< 4.00,> 100 µM,< 4.00,< 4.00,–
